Measured values taken from ChEMBL document CHEMBL3352368, “Amino derivatives of indolone-N-oxide: preparation and antiplasmodial properties” (Eur J Med Chem, 2014).

Columns and labels:
Plasmodium falciparum = experiment: Antiplasmodial activity against chloroquine-resistant Plasmodium falciparum FcB1 infected in human RBC assessed as [3H]-hypoxanthine incorporation after 48 hrs by liquid scintillation counting analysis; type: functional, organism-based
How it was run: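 FcB1 maintained in RPMI 1640 with L-glutamine, 25 mM HEPES, 10% human serum, group O RBCs, 5% CO2; synchronized by magnetic enrichment then D-sorbitol lysis. Serial dilutions in culture medium; [3H]-hypoxanthine added at 24 h, harvest at 48 h after freeze-thaw. IC50 by linear regression on linear segments of semilog inhibition curves; triplicate, three repeats.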

[1] = Cytotoxicity against human MCF7 cells assessed as decrease in cell viability after 48 hrs by XTT assay; type: cell-based
How it was run: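 MCF-7 cells grown as for parasite culture but with 10% fetal calf serum in place of human serum; trypsinized and seeded at 2 × 10^4 cells/well, incubated overnight, then compound added at final 1, 10 and 100 […] mL1. Viability read by XTT reduction after 48 h drug contact; experiments run twice in triplicate.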

[2] = Selectivity index, ratio of CC50 for human MCF7 cells to IC50 for chloroquine-resistant Plasmodium falciparum FcB1; type: functional
Plasmodium berghei = experiment: In vivo antimalarial activity against Plasmodium berghei ANKA assessed as inhibition of parasitemia at 30 mg/kg/day; type: functional
[3] = Half life in human liver microsomes; type: ADME

half-life [3] | Compound | IC50 (Plasmodium falciparum; Plasmodium falciparum, FcB1) | CC50 at 48 h [1] | Ratio CC50/IC50 [2] | IC50 (Plasmodium falciparum) | inhibition in vivo at 30 mg/kg/day (Plasmodium berghei)
 | C[C@H]1[C@H](OC(=O)CCC(=O)O)O[C@@H]2O[C@@]3(C)CC[C@H]4[C@H](C)CC[C@@H]1[C@@]24OO3 [SODIUM ARESUNATE] | 0.006 µM |  |  |  | 
 | CN(C)c1ccc(C2=[N+]([O-])c3cc(N)ccc3C2=O)cc1 | 12.3 µM | 21.3 µM | 1.8 |  | 
 | O=C1C(c2ccc(Cl)cc2)=[N+]([O-])c2cccnc21 | > 2.72 µM |  |  |  | 
 | COc1ccc2c(c1)C(=O)C(c1ccc(N(C)C)c(C)c1)=[N+]2[O-] | 0.04 µM | 35.4 µM | 885 |  | 
 | COc1ccc2c(c1)C(=O)C(c1ccc(N(C)C)cc1)=[N+]2[O-] |  |  | >14623 | < 0.003 µM | 15.3%
 | O=C1C(c2ccccc2)=[N+]([O-])c2cc([N+](=O)[O-])c(/C=C(\Cl)c3ccccc3)cc21 | 0.84 µM | 59 µM | 70 |  | 
 | COc1ccc2c(c1)C(=O)C(c1ccc(N(C)C)cc1)=[N+]2[O-].Cl |  | 33.7 µM | >112333 | < 0.0003 µM | 
< 1 min | O=C1C(c2ccc(Cl)cc2)=[N+]([O-])c2cc3c(cc21)OCO3 |  |  |  |  | 62.1%
 | Nc1ccc2c(c1)[N+]([O-])=C(CCCN1C(=O)c3ccccc3C1=O)C2=O | 8.3 µM | 6.6 µM | 0.8 |  | 
 | COc1ccc2c(c1)C(=O)C(c1cccnc1)=[N+]2[O-] | 0.161 µM | 17.3 µM | 107 |  | 
 | Nc1ccc(C2=[N+]([O-])c3ccccc3C2=O)cc1 | 0.168 µM | 13 µM | 77 |  | 
 | COc1ccc(C2=[N+]([O-])c3cc(N)ccc3C2=O)cc1 | 1.56 µM | > 37.3 µM | >33 |  | 
 | COc1ccc2c(c1)[N+]([O-])=C(c1ccc(N)cc1)C2=O | 0.024 µM | 12.7 µM | 528 |  | 
 | CCCCNc1ccc(C2=[N+]([O-])c3ccc(OC)cc3C2=O)cc1 | 0.021 µM | 43.2 µM | 2057 |  | 
 | COc1ccc2cc(C3=[N+]([O-])c4cc(N)ccc4C3=O)ccc2c1 | 1.32 µM | 7.8 µM | 6 |  | 
 | O=C1C(c2ccc(Cl)cc2)=[N+]([O-])c2cc[n+]([O-])cc21 | > 5.44 µM |  |  |  | 
 | Nc1ccc2c(c1)[N+]([O-])=C(c1ccc(Cl)cc1)C2=O | 0.183 µM | 11 µM | 60 |  | 
 | COc1ccc2c(c1)C(=O)C(c1ccc(N3CCOCC3)cc1)=[N+]2[O-] | 0.0065 µM | > 29.5 µM | >4538.5 |  | 
 | COc1ccc2c(c1)C(=O)C(c1ccc(N)cc1)=[N+]2[O-].Cl | < 0.003 µM | 9.7 µM | >3233 |  | 
 | CCOC(=O)c1ccc2c(c1)[N+]([O-])=C(c1ccccc1)C2=O | 0.284 µM | 26.4 µM | 91.9 |  | 
